Laboratory results from ChEMBL document CHEMBL4043192, “The discovery of IDX21437: Design, synthesis and antiviral evaluation of 2'-α-chloro-2'-β-C-methyl branched uridine pronucleotides as potent liver-targeted HCV polymerase inhibitors” (Bioorg Med Chem Lett, 2017).

Tests used:
Hepatitis C virus [1] = experiment: Antiviral activity against HCV genotype 1b Con1 expressing NS3 protease infected in human Huh-7 cells assessed as reduction in viral RNA replication after 72 hrs by luciferase reporter gene assay; assay type: functional, cell-based, Hepacivirus hominis; details: genotype 1b Con1, Huh-7, 72 h
[2] = Selectivity index, ratio of CC50 for human Huh-7 cells to EC50 for HCV genotype 1b Con1 expressing NS3 protease
Procedure, shortened: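 Selectivity index = CC50/EC50. EC50 from a luciferase-read Con1 subgenomic replicon assay in Huh-7 (GS4.1) cells.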

Plasma = experiment: Dose normalized AUC (0 to 24 hrs) in mouse plasma assessed as 2'-C-MeU level at 10 mg/kg, po administered as single dose; assay type: ADME, organism-based; details: in vivo
Procedure, shortened: (§1)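 Mice given a single oral 10 mg/kg dose. Triphosphate measured in liver and parent nucleoside in plasma. AUC expressed as dose-normalized AUC (AUC per mg/kg).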

Liver = experiment: Dose normalized AUC (0 to 24 hrs) in mouse liver assessed as 2'-C-MeUTP level at 10 mg/kg, po administered as single dose; assay type: ADME, organism-based; details: in vivo; procedure, shortened: as §1
Hepatitis C virus [3] = experiment: Antiviral activity against HCV genotype 1b Con1 infected in human Huh-7 cells over-expressing CES1; assay type: functional, cell-based, Hepacivirus hominis; details: genotype 1b Con1, Huh-7
Procedure, shortened: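 Transient HCV replicon assay in cells transfected to overexpress CES1; EC50 from inhibition versus concentration data.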

Cytochrome P450 3A4 = Cytochrome P450 3A4 (Homo sapiens, UniProt P08684); experiment: Drug metabolism assessed as CYP3A4 (unknown origin)-mediated (R)-2-((R)-(((2R,3R,4R,5R)-4-chloro-5-(2,4-dioxo-3,4-dihydropyrimidin-1(2H)-yl)-3-hydroxy-4-methyltetrahydrofuran-2-yl)methoxy)(phenoxy)phosphorylamino)propanoic acid metabolite formation; assay type: ADME
Cytochrome P450 3A5 = Cytochrome P450 3A5 (Homo sapiens, UniProt P20815); experiment: Drug metabolism assessed as CYP3A5 (unknown origin)-mediated (R)-2-((R)-(((2R,3R,4R,5R)-4-chloro-5-(2,4-dioxo-3,4-dihydropyrimidin-1(2H)-yl)-3-hydroxy-4-methyltetrahydrofuran-2-yl)methoxy)(phenoxy)phosphorylamino)propanoic acid metabolite formation; assay type: ADME
[4] = Cytotoxicity against human HuH7 cells assessed as reduction in cell viability; assay type: cell-based, Huh-7
[5] = Inhibition of wild-type HCV genotype 1b NS5B RNA dependent RNA polymerase; design: species or system Hepatitis C virus subtype 1b
Procedure, shortened: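 Biochemical assay using wild-type genotype 1b HCV NS5B polymerase. IC50 was derived from percent inhibition versus concentration data.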

[6] = target: RNA-directed RNA polymerase (Hepacivirus hominis, UniProt O39930, S282T); experiment: Inhibition of HCV genotype 1b NS5B RNA dependent RNA polymerase S282T mutant; design: species or system Hepatitis C virus subtype 1b
[7] = test system: Hepatitis C virus subtype 1b; experiment: Selectivity ratio of IC50 for HCV genotype 1b NS5B RNA dependent RNA polymerase S282T mutant to IC50 for wild-type HCV genotype 1b NS5B RNA dependent RNA polymerase
[8] = Inhibition of HCV genotype 1a NS5B RNA dependent RNA polymerase assessed as reduction in [33P]-labeled nucleotide incorporation in to RNA template after 2 hrs by liquid scintillation counting method; design: species or system Hepatitis C virus subtype 1a
Procedure, shortened: (§2)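 Biochemical enzyme inhibition assays across a panel of polymerases. IC50 was derived from percent inhibition versus concentration data.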

[9] = Inhibition of HCV genotype 2a NS5B RNA dependent RNA polymerase assessed as reduction in [33P]-labeled nucleotide incorporation in to RNA template after 2 hrs by liquid scintillation counting method; design: species or system Hepatitis C virus subtype 2a; procedure, shortened: as §2
[10] = Inhibition of HCV genotype 3a NS5B RNA dependent RNA polymerase assessed as reduction in [33P]-labeled nucleotide incorporation in to RNA template after 2 hrs by liquid scintillation counting method; design: species or system Hepatitis C virus subtype 3a; procedure, shortened: as §2
[11] = Inhibition of HCV genotype 4a NS5B RNA dependent RNA polymerase assessed as reduction in [33P]-labeled nucleotide incorporation in to RNA template after 2 hrs by liquid scintillation counting method; design: species or system Hepatitis C virus subtype 4a; procedure, shortened: as §2
[12] = Inhibition of HCV genotype 5a NS5B RNA dependent RNA polymerase assessed as reduction in [33P]-labeled nucleotide incorporation in to RNA template after 2 hrs by liquid scintillation counting method; design: species or system Hepatitis C virus subtype 5a; procedure, shortened: as §2
[13] = Inhibition of HCV genotype 6a NS5B RNA dependent RNA polymerase assessed as reduction in [33P]-labeled nucleotide incorporation in to RNA template after 2 hrs by liquid scintillation counting method; design: species or system Hepatitis C virus subtype 6a; procedure, shortened: as §2
[14] = target: T1, DNA polymerase alpha catalytic subunit (Homo sapiens, UniProt P09884); experiment: Inhibition of human DNA polymerase alpha; procedure, shortened: as §2
T1 sequence (P09884 whole entry): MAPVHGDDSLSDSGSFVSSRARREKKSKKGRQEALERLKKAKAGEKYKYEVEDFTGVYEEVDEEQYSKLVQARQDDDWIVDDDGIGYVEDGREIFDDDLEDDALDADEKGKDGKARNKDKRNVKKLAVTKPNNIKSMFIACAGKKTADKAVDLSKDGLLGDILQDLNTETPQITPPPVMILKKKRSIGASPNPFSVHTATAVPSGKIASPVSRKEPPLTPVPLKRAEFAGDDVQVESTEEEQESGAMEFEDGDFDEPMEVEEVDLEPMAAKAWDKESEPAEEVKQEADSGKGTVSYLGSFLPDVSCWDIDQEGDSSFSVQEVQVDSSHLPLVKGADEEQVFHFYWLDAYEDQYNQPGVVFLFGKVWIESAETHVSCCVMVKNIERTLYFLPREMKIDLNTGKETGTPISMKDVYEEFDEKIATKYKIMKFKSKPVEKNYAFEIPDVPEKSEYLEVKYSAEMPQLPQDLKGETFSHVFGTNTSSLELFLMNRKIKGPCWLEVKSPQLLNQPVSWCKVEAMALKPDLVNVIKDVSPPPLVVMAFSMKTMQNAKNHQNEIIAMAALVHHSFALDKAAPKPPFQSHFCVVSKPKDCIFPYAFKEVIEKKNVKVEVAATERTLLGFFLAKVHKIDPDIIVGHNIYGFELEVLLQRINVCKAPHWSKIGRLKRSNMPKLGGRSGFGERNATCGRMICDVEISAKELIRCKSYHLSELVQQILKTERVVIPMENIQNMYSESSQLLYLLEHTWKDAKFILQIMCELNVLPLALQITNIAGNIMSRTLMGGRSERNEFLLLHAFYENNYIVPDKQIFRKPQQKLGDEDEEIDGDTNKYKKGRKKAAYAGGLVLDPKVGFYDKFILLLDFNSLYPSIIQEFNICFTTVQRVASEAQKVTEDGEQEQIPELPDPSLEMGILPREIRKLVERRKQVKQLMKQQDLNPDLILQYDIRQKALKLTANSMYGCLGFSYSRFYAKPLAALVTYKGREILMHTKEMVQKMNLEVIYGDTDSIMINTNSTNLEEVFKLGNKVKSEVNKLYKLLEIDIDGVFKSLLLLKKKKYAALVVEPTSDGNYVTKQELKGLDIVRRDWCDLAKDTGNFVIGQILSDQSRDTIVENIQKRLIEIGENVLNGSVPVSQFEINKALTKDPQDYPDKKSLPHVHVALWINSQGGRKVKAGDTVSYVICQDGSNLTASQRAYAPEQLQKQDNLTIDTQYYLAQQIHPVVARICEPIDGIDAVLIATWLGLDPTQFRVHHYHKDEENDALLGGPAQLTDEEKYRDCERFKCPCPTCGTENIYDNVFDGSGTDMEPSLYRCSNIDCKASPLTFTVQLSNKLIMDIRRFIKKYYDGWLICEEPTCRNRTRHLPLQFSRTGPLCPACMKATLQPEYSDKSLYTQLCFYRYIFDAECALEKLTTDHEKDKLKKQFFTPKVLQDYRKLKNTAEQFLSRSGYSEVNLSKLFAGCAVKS

DNA polymerase beta = DNA polymerase beta (Homo sapiens, UniProt P06746); experiment: Inhibition of human DNA polymerase beta; procedure, shortened: as §2
[15] = Inhibition of human DNA polymerase gamma; procedure, shortened: as §2
[16] = Inhibition of human RNA polymerase 2; procedure, shortened: as §2
[17] = target: DNA-directed RNA polymerase, mitochondrial (Homo sapiens, UniProt O00411); experiment: Inhibition of human mitochondrial RNA polymerase; procedure, shortened: as §2
[18] = Half life in human hepatocytes; assay type: ADME, cell-based, Hepatocyte

Chain of RNA-directed RNA polymerase (O39930 entry or part of it S282T): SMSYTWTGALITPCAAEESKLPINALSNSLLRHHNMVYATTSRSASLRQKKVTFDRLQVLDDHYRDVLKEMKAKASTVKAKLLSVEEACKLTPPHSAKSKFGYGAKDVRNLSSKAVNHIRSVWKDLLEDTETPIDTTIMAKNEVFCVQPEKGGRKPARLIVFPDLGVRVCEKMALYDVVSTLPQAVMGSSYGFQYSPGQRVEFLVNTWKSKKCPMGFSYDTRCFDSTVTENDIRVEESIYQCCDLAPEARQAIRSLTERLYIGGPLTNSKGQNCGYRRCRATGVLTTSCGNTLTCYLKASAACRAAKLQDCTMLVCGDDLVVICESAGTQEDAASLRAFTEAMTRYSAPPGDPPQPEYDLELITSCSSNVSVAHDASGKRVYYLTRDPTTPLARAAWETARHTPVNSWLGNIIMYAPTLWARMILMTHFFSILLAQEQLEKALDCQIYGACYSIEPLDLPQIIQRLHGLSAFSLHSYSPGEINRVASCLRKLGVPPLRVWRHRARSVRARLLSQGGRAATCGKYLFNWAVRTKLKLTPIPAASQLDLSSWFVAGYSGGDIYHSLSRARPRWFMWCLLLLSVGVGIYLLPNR
Chain of DNA-directed RNA polymerase, mitochondrial (O00411 whole entry): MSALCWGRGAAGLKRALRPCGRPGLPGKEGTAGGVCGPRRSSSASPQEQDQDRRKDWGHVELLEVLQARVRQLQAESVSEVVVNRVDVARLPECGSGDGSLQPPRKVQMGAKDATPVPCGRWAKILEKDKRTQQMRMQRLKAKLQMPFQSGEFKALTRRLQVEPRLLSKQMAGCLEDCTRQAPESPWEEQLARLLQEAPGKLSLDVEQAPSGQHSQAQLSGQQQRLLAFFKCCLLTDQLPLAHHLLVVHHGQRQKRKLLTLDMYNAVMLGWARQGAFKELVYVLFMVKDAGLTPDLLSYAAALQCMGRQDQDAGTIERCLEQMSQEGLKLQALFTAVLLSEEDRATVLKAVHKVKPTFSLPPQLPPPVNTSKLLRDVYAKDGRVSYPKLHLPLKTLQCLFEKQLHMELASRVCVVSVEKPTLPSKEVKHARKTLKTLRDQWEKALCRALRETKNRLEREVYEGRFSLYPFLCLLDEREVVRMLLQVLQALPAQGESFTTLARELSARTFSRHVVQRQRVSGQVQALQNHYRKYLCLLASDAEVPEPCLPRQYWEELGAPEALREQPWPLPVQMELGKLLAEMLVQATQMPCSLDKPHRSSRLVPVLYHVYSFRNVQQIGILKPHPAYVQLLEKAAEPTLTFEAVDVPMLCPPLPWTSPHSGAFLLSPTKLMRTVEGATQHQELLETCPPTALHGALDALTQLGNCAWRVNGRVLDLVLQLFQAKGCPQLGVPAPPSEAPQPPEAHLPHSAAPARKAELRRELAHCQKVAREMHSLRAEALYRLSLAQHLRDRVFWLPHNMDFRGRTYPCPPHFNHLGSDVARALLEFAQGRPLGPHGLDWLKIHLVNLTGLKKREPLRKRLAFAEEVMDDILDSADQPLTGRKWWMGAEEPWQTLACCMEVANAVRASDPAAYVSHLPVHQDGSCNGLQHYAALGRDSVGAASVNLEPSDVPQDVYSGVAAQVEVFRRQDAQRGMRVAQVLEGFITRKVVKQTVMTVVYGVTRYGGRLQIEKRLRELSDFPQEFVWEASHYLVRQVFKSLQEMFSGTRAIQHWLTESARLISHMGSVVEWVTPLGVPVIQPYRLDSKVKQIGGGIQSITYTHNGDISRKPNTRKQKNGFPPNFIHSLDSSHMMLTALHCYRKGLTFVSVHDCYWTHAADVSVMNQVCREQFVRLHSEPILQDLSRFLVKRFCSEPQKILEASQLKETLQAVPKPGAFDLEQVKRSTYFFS
Chain of Cytochrome P450 3A4 (P08684 whole entry): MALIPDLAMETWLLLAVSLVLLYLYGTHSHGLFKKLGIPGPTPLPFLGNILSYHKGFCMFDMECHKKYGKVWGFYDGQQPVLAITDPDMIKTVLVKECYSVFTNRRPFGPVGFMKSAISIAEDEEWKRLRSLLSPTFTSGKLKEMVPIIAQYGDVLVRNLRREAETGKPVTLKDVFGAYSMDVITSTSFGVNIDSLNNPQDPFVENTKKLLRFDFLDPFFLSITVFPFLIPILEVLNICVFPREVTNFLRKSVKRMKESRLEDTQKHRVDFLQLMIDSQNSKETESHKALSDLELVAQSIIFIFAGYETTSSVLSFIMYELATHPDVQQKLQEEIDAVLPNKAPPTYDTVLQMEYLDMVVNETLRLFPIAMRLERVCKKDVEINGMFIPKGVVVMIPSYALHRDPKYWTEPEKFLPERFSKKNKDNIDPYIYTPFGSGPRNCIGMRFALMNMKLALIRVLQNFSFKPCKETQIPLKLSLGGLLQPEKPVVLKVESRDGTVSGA
Chain of Cytochrome P450 3A5 (P20815 whole entry): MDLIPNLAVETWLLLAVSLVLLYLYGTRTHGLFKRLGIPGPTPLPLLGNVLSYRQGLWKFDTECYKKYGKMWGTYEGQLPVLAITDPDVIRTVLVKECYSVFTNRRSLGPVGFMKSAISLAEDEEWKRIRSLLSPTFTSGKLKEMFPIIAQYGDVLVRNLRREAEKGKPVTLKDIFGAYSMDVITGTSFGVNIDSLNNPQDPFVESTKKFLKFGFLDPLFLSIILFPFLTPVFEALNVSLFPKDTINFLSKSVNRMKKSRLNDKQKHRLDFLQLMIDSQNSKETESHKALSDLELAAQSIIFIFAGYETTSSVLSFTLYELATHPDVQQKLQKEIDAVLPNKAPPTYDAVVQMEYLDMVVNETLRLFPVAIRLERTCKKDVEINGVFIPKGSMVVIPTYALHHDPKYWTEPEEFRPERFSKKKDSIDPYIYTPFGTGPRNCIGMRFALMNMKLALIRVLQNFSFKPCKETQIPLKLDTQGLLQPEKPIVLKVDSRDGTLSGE

| Structure (SMILES) | EC50 (Hepatitis C virus [1]) [nM] | Ratio CC50/EC50 [2] | AUC/dose (Plasma) [pmol·h/mL] | AUC/dose (Liver) [pmol·h/g] | EC50 (Hepatitis C virus [3]) [nM] | CC50 [4] [nM] | IC50 [5] [nM] | IC50 [6] [nM] | Ratio IC50 [7] | also measured |
| --- | --- | --- | --- | --- | --- | --- | --- | --- | --- | --- |
| CC(C)OC(=O)[C@@H](C)N[P@@](=O)(OC[C@H]1O[C@@H](n2ccc(=O)[nH]c2=O)[C@](C)(Cl)[C@@H]1O)Oc1ccccc1 [UPRIFOSBUVIR] | 56800 | >2 | 1400 | 6200 | 323 | – | – | – | – | Drug metabolism (Cytochrome P450 3A4): Metabolite_Detected; Drug metabolism (Cytochrome P450 3A5): Metabolite_Detected |
| C[C@@]1(Cl)[C@H](O)[C@@H](CO)O[C@H]1n1ccc(=O)[nH]c1=O | 57000 | – | – | – | – | > 100000 | – | – | – | – |
| CC(C)OC(=O)[C@H](C)N[P@](=O)(OC[C@H]1O[C@@H](n2ccc(=O)[nH]c2=O)[C@](C)(F)[C@@H]1O)Oc1ccccc1 [SOFOSBUVIR] | 284 | >352 | 330 | 310 | 552 | – | – | – | – | – |
| C[C@@]1(O)[C@H](O)[C@@H](CO)O[C@H]1n1ccc(=O)[nH]c1=O | 30000 | – | – | – | – | > 100000 | – | – | – | – |
| C[C@@]1(Cl)[C@H](O)[C@@H](COP(=O)(O)OP(=O)(O)OP(=O)(O)O)O[C@H]1n1ccc(=O)[nH]c1=O [4A-TP] | – | – | – | – | – | – | 154 | 944 | 6.1 | IC50 [8]: 140 nM; IC50 [9]: 250 nM; IC50 [10]: 160 nM; IC50 [11]: 150 nM; IC50 [12]: 230 nM; IC50 [13]: 100 nM; IC50 [14]: > 500000 nM; IC50 (DNA polymerase beta): > 500000 nM; IC50 [15]: 95000 nM; IC50 [16]: > 500000 nM; IC50 [17]: > 500000 nM; half-life [18]: > 18 h |
| C[C@@]1(F)[C@H](O)[C@@H](COP(=O)(O)OP(=O)(O)OP(=O)(O)O)O[C@H]1n1ccc(=O)[nH]c1=O [GS-461203] | – | – | – | – | – | – | 79 | 606 | 7.7 | – |
